Results published in ChEMBL document CHEMBL2346613, “Synthesis of indazole based diarylurea derivatives and their antiproliferative activity against tumor cell lines” (Bioorg Med Chem Lett, 2013).

Tests used:
Mus musculus [1] = assay: Acute toxicity against mouse at 2000 mg/kg, po administered as single dose; format: organism-based; design: dose 2000 mg/kg, route oral; details: in vivo
Summary of the method: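 Mice received one oral dose, and the read-out was any sign of toxicity. The highest dose given without signs was recorded as the tolerated single oral dose.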

HT-29 = assay: Cytotoxicity against human HT-29 cells after 72 hrs by MTT assay; format: functional, cell-based; details: HT-29, 72 h
Summary of the method: (§1)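 Cells were kept in RPMI-1640 or DMEM with 10% heat-inactivated FBS, penicillin–streptomycin, 2 mM glutamine and 10 mM HEPES at 37 °C, 5% CO2. They were trypsinized, seeded at 3 × 10³ per well and allowed 24 h before exposure to a range of concentrations for 72 h. MTT (5 mg/mL stock) was added for 4 h, absorbance read at 570 nm, and IC50 calculated.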

A549 = assay: Cytotoxicity against human A549 cells after 72 hrs by MTT assay; format: functional, cell-based; details: A549, 72 h; summary of the method: as §1
OS-RC-2 = assay: Cytotoxicity against human OS-RC2 cells after 72 hrs by MTT assay; format: functional, cell-based; details: OS-RC-2, 72 h; summary of the method: as §1
LoVo = assay: Cytotoxicity against human LoVo cells after 72 hrs by MTT assay; format: functional, cell-based; summary of the method: as §1
NCI-H460 = assay: Cytotoxicity against human NCI-H460 cells after 72 hrs by MTT assay; format: functional, cell-based; details: NCI-H460, 72 h; summary of the method: as §1
MDA-MB-231 = assay: Cytotoxicity against human MDA-MB-231 cells after 72 hrs by MTT assay; format: functional, cell-based; details: MDA-MB-231, 72 h; summary of the method: as §1
HepG2 = assay: Cytotoxicity against human HepG2 cells after 72 hrs by MTT assay; format: functional, cell-based; details: HepG2, 72 h; summary of the method: as §1
Bel-7402 = assay: Cytotoxicity against human Bel7402 cells after 72 hrs by MTT assay; format: functional, cell-based; details: Bel-7402, 72 h; summary of the method: as §1
SGC-7901 = assay: Cytotoxicity against human SGC7901 cells after 72 hrs by MTT assay; format: functional, cell-based; details: SGC-7901, 72 h; summary of the method: as §1
Mus musculus [2] = assay: Toxicity against mouse at 1460 mg/kg, po administered as single dose; format: organism-based; design: dose 1460 mg/kg, route oral; details: in vivo
Summary of the method: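 Acute toxicity was tested in mice by a single oral dose, with doses up to 2000 mg/kg. Animals were watched for any sign of toxicity.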

O=C(Nc1ccc(-n2ncc3c(Cl)cccc32)cc1)Nc1ccc(Cl)c(C(F)(F)F)c1
Activity (Mus musculus [1]): Non-toxic
IC50 (HT-29): 4.6 µM
IC50 (A549): 3.1 µM
IC50 (OS-RC-2): 3.1 µM
IC50 (LoVo): 3.6 µM
IC50 (NCI-H460): 1.3 µM
IC50 (MDA-MB-231): 1.6 µM
IC50 (HepG2): 1.9 µM
IC50 (Bel-7402): 2 µM
IC50 (SGC-7901): 4.6 µM

O=C(Nc1ccc(-n2ncc3c(Br)cccc32)cc1)Nc1ccc(Cl)c(C(F)(F)F)c1
IC50 (HT-29): 4 µM
IC50 (A549): 2.3 µM
IC50 (OS-RC-2): 9.9 µM
IC50 (LoVo): 1.7 µM
IC50 (NCI-H460): 1.3 µM
IC50 (MDA-MB-231): 7.7 µM
IC50 (HepG2): 2.5 µM
IC50 (Bel-7402): 1.3 µM
IC50 (SGC-7901): 16.6 µM

Cc1cccc2c1cnn2-c1ccc(NC(=O)Nc2ccc(Cl)c(C(F)(F)F)c2)cc1
IC50 (HT-29): 32 µM
IC50 (A549): 5.5 µM
IC50 (OS-RC-2): 32 µM
IC50 (LoVo): 3.9 µM
IC50 (NCI-H460): 2.5 µM
IC50 (MDA-MB-231): 2.3 µM
IC50 (HepG2): 4 µM
IC50 (Bel-7402): 6.7 µM
IC50 (SGC-7901): 14.2 µM

O=C(Nc1ccc(-n2ncc3ccccc32)cc1)Nc1ccc(Cl)c(C(F)(F)F)c1
IC50 (HT-29): 18.2 µM
IC50 (A549): 9.9 µM
IC50 (OS-RC-2): 32 µM
IC50 (LoVo): 8.7 µM
IC50 (NCI-H460): 5.5 µM
IC50 (MDA-MB-231): 5 µM
IC50 (HepG2): 8 µM
IC50 (Bel-7402): 10.6 µM
IC50 (SGC-7901): > 32 µM

O=C(Nc1ccc(-n2ncc3cccnc32)cc1)Nc1ccc(Cl)c(C(F)(F)F)c1
IC50 (HT-29): > 32 µM
IC50 (A549): > 32 µM
IC50 (OS-RC-2): > 32 µM
IC50 (LoVo): 32 µM
IC50 (NCI-H460): 16.6 µM
IC50 (MDA-MB-231): > 32 µM
IC50 (HepG2): > 32 µM
IC50 (Bel-7402): 20.9 µM
IC50 (SGC-7901): > 32 µM

O=C(Nc1ccc(-n2ncc3c(C(F)(F)F)cccc32)cc1)Nc1ccc(Cl)c(C(F)(F)F)c1
Activity (Mus musculus [1]): Non-toxic
IC50 (HT-29): 2.9 µM
IC50 (A549): 3 µM
IC50 (OS-RC-2): > 32 µM
IC50 (LoVo): 3 µM
IC50 (NCI-H460): 1.6 µM
IC50 (MDA-MB-231): 2 µM
IC50 (HepG2): 8 µM
IC50 (Bel-7402): 16 µM
IC50 (SGC-7901): > 32 µM

O=C(Nc1ccc(-n2ncc3c(C(F)(F)F)cccc32)cc1)Nc1ccc(C(F)(F)F)cc1
Activity (Mus musculus [1]): Non-toxic
IC50 (HT-29): 3.3 µM
IC50 (A549): 0.8 µM
IC50 (OS-RC-2): 4 µM
IC50 (LoVo): 2.2 µM
IC50 (NCI-H460): 0.8 µM
IC50 (MDA-MB-231): 2 µM
IC50 (HepG2): 1 µM
IC50 (Bel-7402): 1 µM
IC50 (SGC-7901): 4 µM

O=C(Nc1ccc(-n2ncc3ccncc32)cc1)Nc1ccc(Cl)c(C(F)(F)F)c1
IC50 (HT-29): 29.5 µM
IC50 (A549): 10.6 µM
IC50 (OS-RC-2): > 32 µM
IC50 (LoVo): 7.1 µM
IC50 (NCI-H460): 4.8 µM
IC50 (MDA-MB-231): > 32 µM
IC50 (HepG2): 16 µM
IC50 (Bel-7402): 4 µM
IC50 (SGC-7901): > 32 µM

O=C(Nc1ccc(-n2ncc3c(F)cccc32)cc1)Nc1ccc(Cl)c(C(F)(F)F)c1
IC50 (HT-29): 8.2 µM
IC50 (A549): 3.8 µM
IC50 (OS-RC-2): 32 µM
IC50 (LoVo): 9.8 µM
IC50 (NCI-H460): 3.4 µM
IC50 (MDA-MB-231): 3.1 µM
IC50 (HepG2): 29.5 µM
IC50 (Bel-7402): 16 µM
IC50 (SGC-7901): 32 µM

O=C(Nc1ccc(-n2ncc3cnccc32)cc1)Nc1ccc(Cl)c(C(F)(F)F)c1
IC50 (HT-29): 10.5 µM
IC50 (A549): 3.4 µM
IC50 (OS-RC-2): > 32 µM
IC50 (LoVo): 8 µM
IC50 (NCI-H460): 1.4 µM
IC50 (MDA-MB-231): 16 µM
IC50 (HepG2): 4 µM
IC50 (Bel-7402): 2.7 µM
IC50 (SGC-7901): 22.6 µM

COc1cccc2c1cnn2-c1ccc(NC(=O)Nc2ccc(Cl)c(C(F)(F)F)c2)cc1
IC50 (HT-29): > 32 µM
IC50 (A549): 3.7 µM
IC50 (OS-RC-2): 28.8 µM
IC50 (LoVo): > 32 µM
IC50 (NCI-H460): 2.2 µM
IC50 (MDA-MB-231): 1.2 µM
IC50 (HepG2): 4 µM
IC50 (Bel-7402): 2.9 µM
IC50 (SGC-7901): 29.8 µM

CNc1cccc2c1cnn2-c1ccc(NC(=O)Nc2ccc(Cl)c(C(F)(F)F)c2)cc1
IC50 (HT-29): 5.9 µM
IC50 (A549): 4.9 µM
IC50 (OS-RC-2): 10.6 µM
IC50 (LoVo): 6.3 µM
IC50 (NCI-H460): 2.6 µM
IC50 (MDA-MB-231): 3.6 µM
IC50 (HepG2): 3 µM
IC50 (Bel-7402): 5 µM
IC50 (SGC-7901): 6.9 µM

O=C(Nc1ccc(-n2ncc3c(Cl)cccc32)cc1)Nc1ccc(C(F)(F)F)cc1
IC50 (HT-29): 1 µM
IC50 (A549): 6 µM
IC50 (OS-RC-2): 4.6 µM
IC50 (LoVo): 5.1 µM
IC50 (NCI-H460): 6.8 µM
IC50 (MDA-MB-231): 2.7 µM
IC50 (HepG2): 6.7 µM
IC50 (Bel-7402): 8 µM
IC50 (SGC-7901): 6 µM

CNC(=O)c1cc(Oc2ccc(NC(=O)Nc3ccc(Cl)c(C(F)(F)F)c3)cc2)ccn1 [SORAFENIB]
IC50 (HT-29): 4 µM
IC50 (A549): 4 µM
Activity (Mus musculus [2]): Non-toxic
IC50 (OS-RC-2): 16 µM
IC50 (LoVo): 3.3 µM
IC50 (NCI-H460): 3.9 µM
IC50 (MDA-MB-231): 2 µM
IC50 (HepG2): 4 µM
IC50 (Bel-7402): 5.8 µM
IC50 (SGC-7901): 6.9 µM
